Reference: ChEMBL document CHEMBL4390663, “Cationic biaryl 1,2,3-triazolyl peptidomimetic amphiphiles: synthesis, antibacterial evaluation and preliminary mechanism of action studies” (Eur J Med Chem, 2019)
≈ marks a conversion by molar mass, not a printed value.

Columns and labels:
[1] = system: Enterococcus faecalis; experiment: Antibacterial activity against Enterococcus faecalis ATCC 29212 incubated for 24 hrs by CLSI method; format: functional; settings: ATCC 29212, 24 h
[2] = system: Clostridioides difficile; experiment: Antibacterial activity against Clostridium difficile NSW132 RT027 incubated for 48 hrs by CLSI method; format: functional; settings: NSW132 RT027, 48 h
Procedure, shortened: (§1)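 Broth microdilution per CLSI anaerobe method in pre-reduced (2-4 h) Brucella broth with haemin and vitamin K, 35 °C anaerobically for 48 h. Compounds from 5 mg/mL DMSO stocks, twofold dilutions in water mixed with double-strength broth; final 0.25–128 μg/mL. […] Triplicate; modal MIC read visually as lowest concentration inhibiting growth.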

[3] = system: Streptococcus pneumoniae; experiment: Antibacterial activity against Streptococcus pneumoniae ATCC 49619 incubated for 24 hrs by CLSI method; format: functional; settings: ATCC 49619, 24 h
Procedure, shortened: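 CLSI broth microdilution in MHB with 2.5% lysed horse blood, 5% CO2, 35 °C, 24 h. Compounds from 5 mg/mL DMSO stocks diluted in water plus double-strength broth; final 0.25–128 μg/mL. […] Triplicate; modal MIC read visually as lowest growth-inhibiting concentration.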

[4] = system: Enterococcus faecalis; experiment: Antimicrobial activity against vancomycin-resistant Enterococcus faecalis clinical isolate incubated for 18 hrs by CLSI method; format: functional
[5] = system: Escherichia coli; experiment: Induction of cytoplasmic membrane depolarization in Escherichia coli NCTC 10418 at 64 ug/ml incubated for 30 mins by diSC35 staining based fluorescence assay relative to control; format: functional
Procedure, shortened: (§2)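 Mid-log cells (1.5 McFarland) loaded with 4 µM diSC3(5) in the dark at room temperature: S. aureus in PBS 30 min; E. coli in 5 mM HEPES/20 mM glucose pH 7.2 for 60 min, then 100 mM KCl and 0.5 mM EDTA. Baseline fluorescence (ex 620/em 670 nm) ~8 min, then compound added (final 32 µg/mL S. aureus, 64 µg/mL E. coli), tracked ~30 min.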

[6] = system: Staphylococcus aureus; experiment: Antimicrobial activity against methicillin-resistant Staphylococcus aureus clinical isolate with reduced daptomycin susceptibility incubated for 18 hrs by CLSI method; format: functional
[7] = system: Escherichia coli; experiment: Antibacterial activity against Escherichia coli ATCC 25922 incubated for 18 hrs by CLSI method; format: functional
Procedure, shortened: (§3)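 Screen run by CO-ADD: mid-log cultures in cation-adjusted MHB, 5 × 10^5 CFU/mL, compounds at up to 32 μg/mL in 1:2 serial dilutions (8 steps), final DMSO ≤0.5%, duplicate. 37 °C for 18 h without shaking; OD600 read against media-only and untreated-bacteria references. MIC = lowest concentration giving ≥80% inhibition; colistin standard.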

[8] = system: Escherichia coli; experiment: Bactericidal activity against exponential phase of Escherichia coli NCTC 10418 assessed as reduction in bacterial count at 64 ug/ml measured at <= 120 mins by time-kill kinetics assay relative to control; format: functional
[9] = system: Pseudomonas aeruginosa; experiment: Antimicrobial activity against Pseudomonas aeruginosa ATCC 27853 incubated for 18 hrs by CLSI method; format: functional; procedure, shortened: as §3
[10] = system: Clostridioides difficile; experiment: Antibacterial activity against Clostridium difficile ATCC 700057 incubated for 48 hrs by CLSI method; format: functional; settings: ATCC 700057, 48 h; procedure, shortened: as §1
[11] = system: Escherichia coli; experiment: Induction of plasma membrane permeabilization in Escherichia coli NCTC 10418 at 32 ug/ml measured for 30 mins by propidium iodide staining based fluorescence assay relative to control; format: functional
Procedure, shortened: (§4)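 Mid-log cells (1.5 McFarland) with 4 µM propidium iodide, dark, room temperature: S. aureus in PBS 30 min; E. coli in 5 mM HEPES/20 mM glucose pH 7.2 for 60 min, then 100 mM KCl and 0.5 mM EDTA. Fluorescence (ex 544/em 615 nm) read ~8 min baseline, then ~30 min after compound at 32 µg/mL final.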

[12] = Cytotoxicity against human HEK293 cells assessed as reduction in cell growth incubated for 20 hrs by resazurin dye-based fluorometric assay
Procedure, shortened: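 HEK293 cells, 5000 per well in DMEM + 10% FBS, exposed to compounds (top 32 μg/mL, 1:2 serial dilution ×8, ≤0.5% DMSO, duplicate) for 20 h at 37 °C, 5% CO2. Resazurin added (2.3 μg/mL final), 3 h further; fluorescence ex 560/em 590 nm. CC50 from sigmoidal dose-response fit against log concentration; tamoxifen standard.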

[13] = Haemolytic activity in sheep erythrocytes at 50 ug/ml incubated for 2 hrs under shaking condition relative to control; format: ADME, cell-based, Ovis aries, Erythrocyte; settings: read-out: Activity
Procedure, shortened: (§5)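 Compounds in PBS mixed with washed sheep erythrocytes (2% final) at 5 or 50 μg/mL, rocked 2 h at 37 °C, centrifuged; supernatant absorbance at 540 nm. PBS-only value subtracted, then expressed relative to water lysis (100%). Triplicate, means reported.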

[14] = system: Staphylococcus aureus; experiment: Bactericidal activity against exponential phase of Staphylococcus aureus ATCC 29213 assessed as reduction in bacterial count at 64 ug/ml measured at <= 30 mins by time-kill kinetics assay relative to control; format: functional
[15] = system: Acinetobacter baumannii; experiment: Antimicrobial activity against Acinetobacter baumannii ATCC 19606 incubated for 18 hrs by CLSI method; format: functional; procedure, shortened: as §3
[16] = system: Staphylococcus aureus; experiment: Induction of plasma membrane permeabilization in Staphylococcus aureus ATCC 29213 at 32 ug/ml measured for 30 mins by propidium iodide staining based fluorescence assay relative to control; format: functional; procedure, shortened: as §4
[17] = system: Staphylococcus aureus; experiment: Antimicrobial activity against methicillin-resistant Staphylococcus aureus ATCC 43300 incubated for 18 hrs by CLSI method; format: functional; settings: ATCC 43300, 18 h
[18] = system: Staphylococcus aureus; experiment: Antimicrobial activity against vancomycin resistant Staphylococcus aureus NARSA VRS10 incubated for 18 hrs by CLSI method; format: functional; settings: NARSA VRS10, 18 h
[19] = system: Staphylococcus aureus; experiment: Antimicrobial activity against Staphylococcus aureus ATCC 43300 incubated for 18 hrs by CLSI method; format: functional; settings: ATCC 43300, 18 h
[20] = system: Staphylococcus aureus; experiment: Antimicrobial activity against glycopeptide intermediate susceptible Staphylococcus aureus NRS17 incubated for 18 hrs by CLSI method; format: functional; settings: NRS17, 18 h
[21] = system: Staphylococcus aureus; experiment: Bactericidal activity against exponential phase of Staphylococcus aureus ATCC 29213 assessed as reduction in bacterial count at 64 ug/ml measured at 2 hrs by time-kill kinetics assay; format: functional
[22] = Haemolytic activity in sheep erythrocytes at 5 ug/ml incubated for 2 hrs under shaking condition relative to control; format: ADME, cell-based, Ovis aries, Erythrocyte; settings: read-out: Activity; procedure, shortened: as §5
[23] = system: Staphylococcus aureus; experiment: Antimicrobial activity against Staphylococcus aureus ATCC 29213 incubated for 24 hrs by CLSI method; format: functional; settings: ATCC 29213, 24 h
Procedure, shortened: (§6)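 Broth microdilution per CLSI aerobic guidance in Mueller Hinton broth, ambient air, 35 °C for 24 h. DMSO stocks were diluted in water, then serially diluted with double-strength broth inoculum added, for final 0.25–128 μg/mL. […] MIC was read visually as the lowest concentration inhibiting growth; the modal value of triplicates was recorded.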

[24] = system: Staphylococcus aureus; experiment: Induction of cytoplasmic membrane depolarization in Staphylococcus aureus ATCC 29213 at 32 ug/ml incubated for 30 mins by diSC35 staining based fluorescence assay relative to control; format: functional; procedure, shortened: as §2
[25] = system: Streptococcus pneumoniae; experiment: Antibacterial activity against MDR Streptococcus pneumoniae ATCC 700677 incubated for 18 hrs by CLSI method; format: functional; settings: ATCC 700677, 18 h
[26] = system: Staphylococcus aureus; experiment: Antimicrobial activity against methicillin-resistant Staphylococcus aureus clinical isolate incubated for 18 hrs by CLSI method; format: functional
[27] = system: Klebsiella pneumoniae; experiment: Antibacterial activity against Klebsiella pneumoniae 700603 incubated for 18 hrs by CLSI method; format: functional; procedure, shortened: as §3
[28] = system: Staphylococcus aureus; experiment: Antimicrobial activity against glycopeptide intermediate susceptible/methicillin-resistant Staphylococcus aureus NRS1 incubated for 18 hrs by CLSI method; format: functional; settings: NRS1, 18 h
[29] = system: Staphylococcus aureus; experiment: Antibacterial activity against methicillin-resistant Staphylococcus aureus NCTC 10442 incubated for 24 hrs by CLSI method; format: functional; settings: NCTC 10442, 24 h; procedure, shortened: as §6
[30] = system: Staphylococcus aureus; experiment: Bactericidal activity against exponential phase of Staphylococcus aureus ATCC 29213 assessed as reduction in bacterial count at 4 ug/ml measured at 2 hrs by time-kill kinetics assay; format: functional, organism-based
[31] = system: Escherichia coli; experiment: Induction of plasma membrane permeabilization in Escherichia coli NCTC 10418 at 64 ug/ml measured for 30 mins by propidium iodide staining based fluorescence assay relative to control; format: functional, organism-based
[32] = ATCC 19606 = CIP 70.34 = JCM 6841, 18 h
[33] = Klebsiella pneumoniae, 700603, 18 h

Row | Compound | MIC [1] | MIC [2] | MIC [3] | MIC [4] | Activity [5] | MIC [6] | MIC ([7]; ATCC 25922, 18 h) | MIC ([9]; ATCC 27853, 18 h) | MIC [10] | Activity [11] | CC50 at 20 h [12] | hemolysis at 2 h, 50 ug/ml [13] | MIC [17] | MIC [18] | MIC [20] | MIC [23] | MIC [25] | MIC [26] | MIC [28] | MIC [29] | also measured
1 | CC(C)CCOc1ccc2ccccc2c1-c1c(OCc2cn(C[C@@H](CCCCN)NC(=O)[C@@H](CCCNC(=N)N)NC(=O)CCc3ccccc3)nn2)ccc2ccccc12.Cl.Cl | 4 µg/mL | 32 µg/mL | 4 µg/mL | 2 µg/mL | 460 - 900% | 2 to 4 µg/mL | 8 µg/mL | 16 µg/mL | 16 µg/mL | 25 - 40% | 27.4 µg/mL | 94.2% | 1 to 2 µg/mL | 2 µg/mL | 2 µg/mL | 4 µg/mL | 1 to 2 µg/mL | 4 µg/mL | 2 to 4 µg/mL | 4 µg/mL | Activity [8]: >=3 log10CFU/ml; Activity [14]: >=3 log10CFU/ml; MIC [15, 32]: 32 µg/mL; Activity [16]: 600%; MIC [19]: 2 µg/mL; Activity [21]: < 1000 CFU/mL; hemolysis at 2 h, 5 ug/ml [22]: 1.1%; Activity [24]: 120 - 180%; MIC [27, 33]: 32 µg/mL
2 | CC(C)CCOc1ccccc1-c1ccccc1OCc1cn(C[C@@H](CCCCN)NC(=O)CCc2ccccc2)nn1.Cl | 8 µg/mL | 16 µg/mL | 8 µg/mL | – | 460 - 900% | – | 32 µg/mL | 32 µg/mL | 8 µg/mL | 75% | 4.8 µg/mL | 101% | – | – | – | 8 µg/mL | – | – | – | 4 µg/mL | MIC [15, 32]: > 32 µg/mL; Activity [16]: 600%; MIC [19]: 16 µg/mL; hemolysis at 2 h, 5 ug/ml [22]: 0.2%; Activity [24]: 120 - 180%; MIC [27, 33]: 32 µg/mL
3 | CC(C)CCOc1ccc2ccccc2c1-c1c(OCc2cn(C[C@@H](CCCCN)NC(=O)Cc3ccc4c(c3)OCO4)nn2)ccc2ccccc12.Cl | 8 µg/mL | 32 µg/mL | 16 µg/mL | 4 µg/mL | – | 8 µg/mL | – | – | 32 µg/mL | – | – | – | 8 µg/mL | 8 to 16 µg/mL | 16 µg/mL | 8 µg/mL | 8 to 16 µg/mL | > 32 µg/mL | 8 to 16 µg/mL | 8 µg/mL | –
4 | COLISTIN | – | – | – | – | 400% | – | – | – | – | – | – | – | – | – | – | – | – | – | – | – | MIC [7]: 0.125 µg/mL; MIC [9]: 0.25 µg/mL; Activity [30]: < 1000 CFU/mL; MIC ([15]; ATCC 19606 = CIP 70.34 = JCM 6841): 0.25 µg/mL; Activity [31]: 75%; MIC [27]: 0.25 µg/mL
5 | CCCCCCCCCC(=O)N[C@@H](Cc1c[nH]c2ccccc12)C(=O)N[C@H](CC(N)=O)C(=O)N[C@@H](CC(=O)O)C(=O)N[C@@H]1C(=O)NCC(=O)N[C@@H](CCCN)C(=O)N[C@@H](CC(=O)O)C(=O)N[C@H](C)C(=O)N[C@@H](CC(=O)O)C(=O)NCC(=O)N[C@H](CO)C(=O)N[C@@H]([C@H](C)CC(=O)O)C(=O)N[C@@H](CC(=O)c2ccccc2N)C(=O)O[C@@H]1C | – | – | – | 8 µg/mL (≈ 4.94 µM) | – | 4 µg/mL (≈ 2.47 µM) | – | – | – | – | – | – | 0.5 to 1 µg/mL (≈ 0.309 to 0.617 µM) | 2 µg/mL (≈ 1.23 µM) | 8 µg/mL (≈ 4.94 µM) | – | 1 to 2 µg/mL (≈ 0.617 to 1.23 µM) | 2 µg/mL (≈ 1.23 µM) | 8 µg/mL (≈ 4.94 µM) | – | –
